Experimental data published in publication PMC3056322 (Journal of the American Chemical Society, 2010).
Each block holds one molecule with its values, some of them ahead of it. Non-standard residues stand in square brackets, D forms with d. Residues, ends and D or L forms follow the SMILES beside them. pS = N[C@@H](COP(=O)(O)O)C(=O)O

How the values were obtained:
[1] = target: T1, Pin1-PPIase (truncated human Pin1 construct omitting the WW domain) (Homo sapiens, UniProt Q13526); assay: 2-D 1H–1H EXSY of cis–trans isomerization with Pin1-PPIase; assay type: biochemical; details: 1H–1H EXSY of attached P4 Hδ protons
T1 sequence (Q13526 50-163 limits assumed): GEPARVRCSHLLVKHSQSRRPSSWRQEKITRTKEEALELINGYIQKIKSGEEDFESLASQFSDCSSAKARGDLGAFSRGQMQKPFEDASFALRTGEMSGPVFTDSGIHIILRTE
Outline: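 2-D 1H–1H EXSY was run on an acetylated, amidated phospho-Ser-Pro pentapeptide substrate with Pin1-PPIase. Enzyme levels relative to ligand were raised up to 20%. Cis–trans exchange rate and cis population were taken from the EXSY data.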

[2] = target: T1, Pin1-PPIase (truncated human Pin1 construct omitting the WW domain); assay: Natural abundance 13C CPMG relaxation dispersion of ligand with Pin1-PPIase; assay type: binding
[3] = target: T1, Pin1-PPIase (truncated human Pin1 construct omitting the WW domain); assay: 15N–1H chemical shift perturbation ligand titration; assay type: binding
Outline: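 Pin1-PPIase was titrated with the test compound, and the protein's amide 15N–1H chemical shift perturbations were followed. Kd was obtained by fitting the resulting binding isotherms.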

[4] = target: T2, FFpSPR substrate phosphopeptide (SMILES CC(=O)N[C@@H](Cc1ccccc1)C(=O)N[C@@H](Cc1ccccc1)C(=O)N[C@@H](COP(=O)(O)O)C(=O)N1CCC[C@H]1C(=O)N[C@@H](CCCNC(=N)N)C(N)=O); assay: NMR chemical shift titration
T2 chain: Ac-FF[pS]PR-NH2

[5] = target: T3, cis-locked alkene isostere inhibitor (also: pSer-Pro amide replaced by (Z)CH=C alkene isostere); assay: NMR chemical shift titration
T3 chain: Ac-FF[pS]PR-NH2

[6] = target: T4, trans-locked alkene isostere inhibitor (also: pSer-Pro amide replaced by (E)CH=C alkene isostere); assay: NMR chemical shift titration
T4 chain: Ac-FF[pS]PR-NH2

[7] = side-chain P4-Cδ, 1% Pin1-PPIase, two-state fit

pCIS ([1]; cis population): 12 ± 2% | kex,CIS/TRANS ([1]; cis–trans isomerization): 87 ± 4 s⁻¹ | kex ([2]; P4-Cα and F1-Cα, 1% Pin1-PPIase): 200 to 800 s⁻¹ | C-terminal R5-Cα dispersion ([2]; R5-Cα, 1% Pin1-PPIase): strong dispersion | kex [2, 7]: 85 ± 9 s⁻¹ | pminor [2, 7]: 17 ± 4% | 13C dispersion at lower temperature ([2]; with Pin1-PPIase, lower temperature): decrease in FFpSPR dispersion | Kd [3]: 203 ± 46 µM
Molecule: CC(=O)N[C@@H](Cc1ccccc1)C(=O)N[C@@H](Cc1ccccc1)C(=O)N[C@@H](COP(=O)(O)O)C(=O)N1CCC[C@H]1C(=O)N[C@@H](CCCNC(=N)N)C(N)=O [FFpSPR, Ac-Phe-Phe-pSer-Pro-Arg-NH2] (Ac-FF[pS]PR-NH2)

Kd [4]: 203 µM | Kd [5]: 7 µM | Kd [6]: 78 µM
B1: Pin1 PPIase domain (protein)
chain: PARVRCSHLLVKHSQSRRPSSWRQEKITRTKEEALELINGYIQKIKSGEEDFESLASQFSDCSSAKARGDLGAFSRGQMQKPFEDASFALRTGEMSGPVFTDSGIHIILRTE
